According to ChEMBL document CHEMBL4665801, “Pyrazole-Based Lactate Dehydrogenase Inhibitors with Optimized Cell Activity and Pharmacokinetic Properties” (J Med Chem, 2020):
Activity calls are given as the source filed them. How the calls were made is not given here.

Legend:
[1] = target: T1, L-lactate dehydrogenase A chain (Homo sapiens, UniProt P00338); assay: Inhibition of recombinant human LDHA using sodium pyruvate as substrate preincubated for 5 mins followed by diaphorase/resazurin addition and measured after 20 mins by fluorescence based assay
[2] = tested on: A673; assay: Cytotoxicity against human A673 cells assessed as reduction in cell viability after 48 hrs by CellTiter-Glo assay; type: functional, cell-based; conditions: A673, 48 h
[3] = tested on: MIA PaCa-2; assay: Cytotoxicity against human MIA PaCa-2 cells assessed as reduction in cell viability after 48 hrs by CellTiter-Glo assay; type: functional, cell-based; conditions: MIA PaCa-2, 48 h
[4] = species: Sus scrofa; assay: Inhibition of porcine heart MDH using malic acid as substrate preincubated for 10 mins followed by substrate addition and measured after 5 mins by resazurin based fluorescence based assay; conditions: time 15.0 min
[5] = target: T1, L-lactate dehydrogenase A chain; assay: Inhibition of LDHA in human MIA PaCa-2 cells assessed as decrease in lactate production incubated for 2 hrs by lactate oxidase-coupled fluorescence based assay; type: cell-based
[6] = target: L-lactate dehydrogenase B chain (Homo sapiens) (UniProt P07195); assay: Inhibition of recombinant human LDHB using sodium pyruvate as substrate preincubated for 5 mins followed by diaphorase/resazurin addition and measured after 20 mins by fluorescence based assay
[7] = target: T1, L-lactate dehydrogenase A chain; assay: Inhibition of GS[HiBiT]GS-tagged LDHA (unknown origin) expressed in HEK-293T cells measured after 1 hr by […]; type: cell-based
How it was run: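 HEK293T cells were transiently transfected for 24 h with CMV-driven LDHA carrying a C-terminal GS[HiBiT]GS tag, then reseeded at 2500 cells/well in DPBS with Ca/Mg and 1 g/L glucose. […] Cells were lysed with NP40, and 11S (100 nM final) plus furimazine was added.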

[8] = target: T1, L-lactate dehydrogenase A chain; assay: Inhibition of LDHA in human A673 cells assessed as decrease in lactate production incubated for 2 hrs by lactate oxidase-coupled fluorescence based assay; type: cell-based

L-lactate dehydrogenase B chain (Homo sapiens), sequence (P07195 2-334 limits assumed): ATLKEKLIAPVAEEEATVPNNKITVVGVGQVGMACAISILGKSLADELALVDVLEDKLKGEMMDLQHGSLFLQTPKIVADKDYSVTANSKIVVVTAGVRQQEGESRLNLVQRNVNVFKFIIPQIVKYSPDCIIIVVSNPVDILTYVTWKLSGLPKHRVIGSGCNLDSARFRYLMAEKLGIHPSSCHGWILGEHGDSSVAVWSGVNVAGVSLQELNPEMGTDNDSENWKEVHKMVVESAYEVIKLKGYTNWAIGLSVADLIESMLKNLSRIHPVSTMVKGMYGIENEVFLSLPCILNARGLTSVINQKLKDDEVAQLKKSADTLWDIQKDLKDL

Row | IC50 [1] [nM] | inhibition [4] | IC50 [5] [nM] | inhibition [6] | IC50 [7] [nM] | IC50 [8] [nM] | Compound | IC50 [2] [nM] | IC50 [3] [nM]
1 | 43 | inactive | 720 | Active | 38 | 713 | Cc1ncc(C#Cc2cccc(-c3nn(-c4nc(C(=O)O)cs4)c(CC4CC4)c3Cc3ccc(S(N)(=O)=O)c(F)c3)c2)s1 | 532 | 641
2 | 21 | inactive | 487 | Active | 2050 | 284 | CC(C)C#Cc1cc(-c2nn(-c3nc(C(=O)O)cs3)c(CC3CC3)c2Cc2ccc(S(N)(=O)=O)c(F)c2)ccc1F | 1010 | 756
3 | 14 | inactive | 822 | Active | 127 | 800 | CC(F)C#Cc1cc(-c2nn(-c3nc(C(=O)O)cs3)c(CC3CC3)c2Cc2ccc(S(N)(=O)=O)c(F)c2)ccc1F (stereo unspecified) | 1130 | 1020
4 | 274 | inactive | 19400 | Active | 15800 | 9720 | NS(=O)(=O)c1ccc(Cc2c(-c3cccc(-c4ccccc4)c3)nn(-c3nc(C(=O)O)cs3)c2CC(F)(F)F)cc1 | 148 | 3170
5 | 15 | inactive | 741 | Active | 163 | 937 | NS(=O)(=O)c1ccc(Cc2c(-c3ccc(F)c(C#CC(F)F)c3)nn(-c3nc(C(=O)O)cs3)c2CC2CC2)cc1F | 1480 | 1330
6 | 9 | inactive | 1140 | Active | 189 | 1600 | Cn1cc(C#Cc2cc(-c3nn(-c4nc(C(=O)O)cs4)c(CC4CC4)c3Cc3ccc(S(N)(=O)=O)c(F)c3)ccc2F)cn1 | 593 | 619
7 | 9 | inactive | 937 | Active | 178 | 933 | NS(=O)(=O)c1ccc(Cc2c(-c3ccc(F)c(C#CCC4CCCO4)c3)nn(-c3nc(C(=O)O)cs3)c2CC2CC2)cc1F (stereo unspecified) | 1380 | 1220
8 | 23 | inactive | 585 | Active | 141 | 465 | NS(=O)(=O)c1ccc(Cc2c(-c3ccc(F)c(-c4ccccc4)c3)nn(-c3nc(C(=O)O)cs3)c2CC2CC2)cc1F | 1340 | 3420
9 | 47 | inactive | 281 | Active | 89 | 298 | NS(=O)(=O)c1ccc(Cc2c(-c3cccc(C#CC4CCCC4)c3)nn(-c3nc(C(=O)O)cs3)c2CC2CC2)cc1F | 419 | 377
10 | 3 | inactive | 1660 | Active | 577 | 2480 | NS(=O)(=O)c1ccc(Cc2c(-c3ccc(F)c(C#CCCO)c3)nn(-c3nc(C(=O)O)cs3)c2CC2CC2)cc1F | 1800 | 1330
11 | 167 | inactive | 408 | Active | 113 | 218 | NS(=O)(=O)c1ccc(Cc2c(-c3cccc(C#Cc4ccc(Cl)s4)c3)nn(-c3nc(C(=O)O)cs3)c2CC2CC2)cc1F | 452 | 556
12 | 8 | inactive | 525 | Active | 119 | 769 | COCC#Cc1cc(-c2nn(-c3nc(C(=O)O)cs3)c(CC3CC3)c2Cc2ccc(S(N)(=O)=O)c(F)c2)ccc1F | 1220 | 1090
13 | 23 | inactive | 1220 | Active | 401 | 835 | NS(=O)(=O)c1ccc(Cc2c(-c3ccc(F)c(-c4ccccc4)c3)nn(-c3nc(C(=O)O)cs3)c2CC2CC2)cc1 | 2650 | 8450
14 | 31 | inactive | 259 | Active | 89 | 234 | NS(=O)(=O)c1ccc(Cc2c(-c3ccc(F)c(C#CCC4CC4)c3)nn(-c3nc(C(=O)O)cs3)c2CC2CC2)cc1F | 1020 | 1030
15 | 487 | inactive | 188 | Active | 299 | 162 | Cc1cc(C#Cc2cccc(-c3nn(-c4nc(C(=O)O)cs4)c(CCC4CC4)c3Cc3ccc(S(N)(=O)=O)c(F)c3)c2)c(C)s1 | 402 | 402
16 | 385 | inactive | 203 | Active | 179 | 296 | CC(C)c1ccc(C#Cc2cccc(-c3nn(-c4nc(C(=O)O)cs4)c(CC4CC4)c3Cc3ccc(S(N)(=O)=O)c(F)c3)c2)s1 | 528 | 590
17 | 137 | inactive | 218 | Active | 201 | 345 | Cc1cc(C)c(C#Cc2cccc(-c3nn(-c4nc(C(=O)O)cs4)c(CC4CC4)c3Cc3ccc(S(N)(=O)=O)c(F)c3)c2)s1 | 528 | 533

Row | Compound | IC50 [1] [nM] | inhibition [4] | IC50 [5] [nM] | inhibition [6] | IC50 [7] [nM] | IC50 [8] [nM] | IC50 [2] [nM] | IC50 [3] [nM]
18 | NS(=O)(=O)c1ccc(Cc2c(-c3cccc(-c4ccccc4)c3)nn(-c3nc(C(=O)O)cs3)c2CC2CC2)cc1F | 25 | inactive | 867 | Active | 150 | 613 | 1140 | 3380
19 | NS(=O)(=O)c1ccc(Cc2c(-c3ccc(F)c(C#CC4CC4)c3)nn(-c3nc(C(=O)O)cs3)c2CC2CC2)cc1F | 9 | inactive | 554 | Active | 100 | 695 | 132 | 323
20 | CC#Cc1cc(-c2nn(-c3nc(C(=O)O)cs3)c(CC3CC3)c2Cc2ccc(S(N)(=O)=O)c(F)c2)ccc1F | 11 | inactive | 450 | Active | 119 | 505 | 332 | 322
21 | N#CC#Cc1cc(-c2nn(-c3nc(C(=O)O)cs3)c(CC3CC3)c2Cc2ccc(S(N)(=O)=O)c(F)c2)ccc1F | 15 | inactive | 4400 | Active | 474 | 4010 | > 30000 | > 30000
22 | NS(=O)(=O)c1ccc(Cc2c(-c3ccc(F)c(C#CC4CCC4)c3)nn(-c3nc(C(=O)O)cs3)c2CC2CC2)cc1F | 23 | inactive | 428 | Active | 133 | 378 | 593 | 573
